Laboratory results published in publication PMC3517184 (Bioorganic & medicinal chemistry, 2012).
Values belong to the compound of their own block, whether it stands above or below them.

Experiments:
[1] = molecular target: TLR1/TLR2 (Mus musculus, UniProt Q9EPQ1+Q9QUN7); experiment: TLR specificity test, NO production induced by Pam3CSK4 in RAW 264.7 cells; format: cell-based, murine; conditions: 0.6 μM
[2] = test system: TLR7/8; experiment: TLR specificity test, NO production induced by R848 in RAW 264.7 cells; format: cell-based, murine; conditions: 0.6 μM
[3] = molecular target: T1, TLR3 (Mus musculus, UniProt Q99MB1); experiment: TLR specificity test, NO production induced by poly; format: cell-based, murine; conditions: 0.6 μM, RAW 264.7 cells, poly(I:C)
T1 sequence (Q99MB1 26-905): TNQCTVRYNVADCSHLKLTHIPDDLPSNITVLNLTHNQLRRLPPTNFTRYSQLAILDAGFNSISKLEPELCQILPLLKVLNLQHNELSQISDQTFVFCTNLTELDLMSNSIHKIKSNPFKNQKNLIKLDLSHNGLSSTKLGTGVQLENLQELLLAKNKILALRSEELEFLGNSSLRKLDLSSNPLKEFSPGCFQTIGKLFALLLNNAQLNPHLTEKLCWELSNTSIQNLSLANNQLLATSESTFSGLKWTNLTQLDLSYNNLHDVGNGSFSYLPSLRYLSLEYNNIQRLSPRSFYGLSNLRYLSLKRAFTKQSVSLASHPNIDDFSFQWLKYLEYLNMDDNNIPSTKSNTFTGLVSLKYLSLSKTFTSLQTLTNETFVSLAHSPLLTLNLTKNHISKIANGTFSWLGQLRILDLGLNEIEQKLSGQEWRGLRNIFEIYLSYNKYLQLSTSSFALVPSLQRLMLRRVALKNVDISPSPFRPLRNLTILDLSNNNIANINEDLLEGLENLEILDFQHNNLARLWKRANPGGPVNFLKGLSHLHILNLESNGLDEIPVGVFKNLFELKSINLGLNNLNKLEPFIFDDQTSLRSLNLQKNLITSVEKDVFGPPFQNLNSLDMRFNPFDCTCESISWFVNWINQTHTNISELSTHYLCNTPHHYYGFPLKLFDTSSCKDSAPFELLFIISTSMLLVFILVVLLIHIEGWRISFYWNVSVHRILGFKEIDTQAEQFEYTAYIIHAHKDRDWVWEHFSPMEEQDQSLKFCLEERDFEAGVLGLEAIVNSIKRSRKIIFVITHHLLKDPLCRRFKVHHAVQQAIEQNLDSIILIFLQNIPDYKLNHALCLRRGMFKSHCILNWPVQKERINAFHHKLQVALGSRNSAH

[4] = test system: cell viability; experiment: WST-1 cell viability / toxicity assay; format: cell-based; conditions: up to 10.0 μM
How it was run: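 Cells are seeded at 2×10^4 per well and cultured 24 h at 37°C, then moved to serum-free medium with vehicle or test compound at various concentrations for 24 h. Premixed WST-1 reagent is added, and after 30 min at 37°C absorbance is read at 490 nm.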

[5] = test system: LPS-induced activation of NF-κB; experiment: NF-κB dual luciferase reporter assay in BV-2 microglial cells; format: cell-based
How it was run: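 NF-κB dual-luciferase reporter BV-2 microglia are kept in DMEM with 10% FBS, penicillin, streptomycin and puromycin (3 μg/mL). After 24 h seeding, medium is switched to Opti-MEM with 0.5% FBS. Test compound is added, then LPS at 200 ng/mL for 24 h. Dual-Glo luminescence is read, and the firefly/Renilla ratio is taken as NF-κB activity.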

[6] = molecular target: TLR2/TLR6 heterodimer (Mus musculus, UniProt Q9EPW9+Q9QUN7); experiment: TLR specificity test, NO production induced by FSL-1 in RAW 264.7 cells; format: cell-based, murine; conditions: 0.6 μM
Chain of TLR2/TLR6 heterodimer (Q9QUN7 25-784): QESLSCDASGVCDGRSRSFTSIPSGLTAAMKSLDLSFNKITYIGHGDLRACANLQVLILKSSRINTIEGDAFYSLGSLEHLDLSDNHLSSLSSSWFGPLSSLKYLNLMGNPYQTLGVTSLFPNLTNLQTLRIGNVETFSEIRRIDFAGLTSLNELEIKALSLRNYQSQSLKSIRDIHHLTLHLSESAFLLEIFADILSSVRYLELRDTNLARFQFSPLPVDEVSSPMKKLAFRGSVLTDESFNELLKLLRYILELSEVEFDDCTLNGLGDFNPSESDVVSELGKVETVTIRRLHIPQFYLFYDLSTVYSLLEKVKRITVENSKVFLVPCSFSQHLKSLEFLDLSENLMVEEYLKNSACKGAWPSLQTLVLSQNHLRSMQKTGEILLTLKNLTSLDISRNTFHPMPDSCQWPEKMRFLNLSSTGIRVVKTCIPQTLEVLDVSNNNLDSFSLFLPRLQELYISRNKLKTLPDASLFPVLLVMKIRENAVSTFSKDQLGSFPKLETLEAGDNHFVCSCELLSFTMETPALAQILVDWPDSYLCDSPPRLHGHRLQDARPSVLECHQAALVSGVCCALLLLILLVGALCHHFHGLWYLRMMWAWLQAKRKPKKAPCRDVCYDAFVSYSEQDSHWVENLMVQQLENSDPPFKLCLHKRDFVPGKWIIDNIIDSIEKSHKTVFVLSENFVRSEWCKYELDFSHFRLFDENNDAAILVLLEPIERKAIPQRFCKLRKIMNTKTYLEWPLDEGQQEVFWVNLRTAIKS
Chain of TLR2/TLR6 heterodimer (Q9EPW9 28-795): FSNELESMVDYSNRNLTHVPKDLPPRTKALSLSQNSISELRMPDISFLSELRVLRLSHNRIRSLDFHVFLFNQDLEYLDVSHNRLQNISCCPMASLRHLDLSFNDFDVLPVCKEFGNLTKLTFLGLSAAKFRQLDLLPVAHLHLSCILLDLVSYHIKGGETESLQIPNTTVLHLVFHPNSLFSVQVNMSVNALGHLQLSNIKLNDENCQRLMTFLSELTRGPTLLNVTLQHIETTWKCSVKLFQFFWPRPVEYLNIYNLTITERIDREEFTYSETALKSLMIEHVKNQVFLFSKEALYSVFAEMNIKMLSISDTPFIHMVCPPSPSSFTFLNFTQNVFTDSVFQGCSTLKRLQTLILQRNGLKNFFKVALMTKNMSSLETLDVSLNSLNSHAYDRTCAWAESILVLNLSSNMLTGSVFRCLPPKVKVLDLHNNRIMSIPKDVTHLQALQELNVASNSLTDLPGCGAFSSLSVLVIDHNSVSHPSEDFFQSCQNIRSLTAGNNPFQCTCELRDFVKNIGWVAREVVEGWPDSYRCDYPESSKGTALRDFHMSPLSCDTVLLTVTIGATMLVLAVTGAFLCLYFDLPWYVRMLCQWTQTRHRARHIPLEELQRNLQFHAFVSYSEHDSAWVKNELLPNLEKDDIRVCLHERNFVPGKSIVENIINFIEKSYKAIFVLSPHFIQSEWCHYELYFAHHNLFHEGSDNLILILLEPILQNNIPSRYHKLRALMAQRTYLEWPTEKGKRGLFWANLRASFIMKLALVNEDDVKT

[7] = test system: LPS-induced NO production in RAW 264.7 macrophage cells; experiment: Inhibition of LPS-induced NO production in RAW 264.7 macrophage cells; format: cell-based, murine
[8] = test system: LPS-induced IL-1β production; experiment: LPS-induced IL-1β production in RAW 264.7 cells; format: cell-based, murine; conditions: ELISA
How it was run: (§1)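 RAW 264.7 macrophages are grown in RPMI 1640 with 10% FBS, penicillin and streptomycin at 37°C and 5% CO2. Cells are pretreated with or without LPS, then given test compound (10 mM DMSO stock). After 24 h, supernatants are clarified and cells are lysed, with both stored at −80°C. ELISA measures TNF-α in medium and IL-1β in lysate, with IL-1β normalized to total protein.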

[9] = test system: LPS-induced TNF-α production; experiment: LPS-induced TNF-α production in RAW 264.7 cells; format: cell-based, murine; conditions: ELISA
How it was run: as §1

Chain of TLR1/TLR2 (Q9EPQ1 26-795): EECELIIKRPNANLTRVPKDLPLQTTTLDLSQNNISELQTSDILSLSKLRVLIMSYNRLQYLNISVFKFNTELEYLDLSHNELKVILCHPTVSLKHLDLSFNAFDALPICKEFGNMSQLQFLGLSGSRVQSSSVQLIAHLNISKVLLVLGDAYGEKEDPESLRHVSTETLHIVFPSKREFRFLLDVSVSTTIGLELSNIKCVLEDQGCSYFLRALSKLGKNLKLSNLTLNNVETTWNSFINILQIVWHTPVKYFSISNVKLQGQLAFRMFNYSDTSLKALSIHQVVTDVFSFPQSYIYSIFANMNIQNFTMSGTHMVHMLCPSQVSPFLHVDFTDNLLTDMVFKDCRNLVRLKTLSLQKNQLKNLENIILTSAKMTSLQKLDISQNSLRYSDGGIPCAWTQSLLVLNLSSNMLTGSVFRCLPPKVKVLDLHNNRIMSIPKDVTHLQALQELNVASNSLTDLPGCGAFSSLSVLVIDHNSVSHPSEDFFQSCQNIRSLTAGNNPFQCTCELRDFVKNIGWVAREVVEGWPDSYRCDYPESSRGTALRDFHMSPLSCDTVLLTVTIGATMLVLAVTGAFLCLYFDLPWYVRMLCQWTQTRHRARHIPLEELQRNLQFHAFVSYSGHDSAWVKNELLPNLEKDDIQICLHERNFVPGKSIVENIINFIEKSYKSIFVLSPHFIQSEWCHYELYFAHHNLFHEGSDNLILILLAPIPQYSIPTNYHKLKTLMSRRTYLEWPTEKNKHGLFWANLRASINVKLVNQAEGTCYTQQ
Chain of TLR1/TLR2 (Q9QUN7 25-784): as the sequence (Q9QUN7 25-784) above

inhibition of TLR1/TLR2 signaling (NO production) [1]: negligible inhibition
inhibition of TLR3 signaling (NO production) [3]: negligible inhibition
IC50 ([5]; Mus musculus, BV-2, 24 h, read-out: IC50, inhibition of LPS-induced NF-κB reporter activity): 5.92 ± 0.14 µM
effect on signal via TLR2/TLR6 heterodimer (NO production) [6]: reduced the signal
SMILES: COC(=O)C(=Cc1ccccc1[N+](=O)[O-])C(=O)OC [Compound 1, Dimethyl 2-(2-nitrobenzylidene)malonate]
inhibition of TLR7/8 signaling (NO production) [2]: negligible inhibition
cytotoxicity (WST-1 toxicity assay) [4]: did not show significant toxicity

SMILES: COC(=O)C(=Cc1ccccc1)C(=O)OC [Compound 2, Dimethyl 2-benzylidenemalonate]
decrease of activity relative to 1 (NO production) ([7]; absence of any substituent on the benzene ring): greater than 2 fold

SMILES: COC(=O)C(Cc1ccccc1[N+](=O)[O-])C(=O)OC [Compound 22, Dimethyl 2-(2-nitrobenzyl) malonate]
effect on IL-1β production [8]: did not affect
effect on LPS-induced NF-κB activation ([5]; BV-2 cells, concentrations up to 10 μM): did not alter
effect on TNF-α production [9]: did not affect
inhibition of LPS-induced NO production ([7]; RAW 264.7 cells, at the tested concentrations (Figure 1A)): negligible inhibition
